Measurements reported in ChEMBL document CHEMBL4330067, “Synthesis and mechanistic studies of diketo acids and their bioisosteres as potential antibacterial agents” (Eur J Med Chem, 2019).
In brackets after ≈: the same amount, converted by molar mass.

How the values were obtained:
[1] = tested on: Enterococcus faecalis; assay: Inhibition of Enterococcus faecalis methionine aminopeptidase 1A at 100 uM using Met-AMC as substrate relative to control
Summary of the method: (§1)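 Purified MetAP at 4 µM in 50 mM HEPES with 150 mM KCl and CoCl2 at 3 molar equivalents of enzyme. pH 7.5 for SpMetAP1a and EfMetAP1a, pH 8.0 for HsMetAP1b. Substrate L-Met-AMC at 50, 100 and 150 µM. Compounds (10 mM DMSO stocks) tested over 1 to 120 µM for % inhibition; Ki by Dixon method.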

[2] = tested on: Streptococcus pneumoniae; assay: Inhibition of Streptococcus pneumoniae methionine aminopeptidase 1A at 100 uM using Met-AMC as substrate relative to control; summary of the method: as §1
[3] = Inhibition of Mycobacterium tuberculosis methionine aminopeptidase 1C using Met-AMC as substrate by Dixon method
[4] = species: Homo sapiens; assay: Inhibition of human methionine aminopeptidase 1B at 100 uM using Met-AMC as substrate relative to control; summary of the method: as §1
[5] = tested on: Mycobacterium tuberculosis; assay: Inhibition of Mycobacterium tuberculosis methionine aminopeptidase 1C at 100 uM using Met-AMC as substrate relative to control
Summary of the method: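 Purified MtMetAP1c (4 µM) in 50 mM Hepes pH 7.5 with 150 mM KCl and CoCl2 at three molar equivalents of enzyme. Substrate was L-Met-AMC at 50, 100 or 150 µM. Compounds came from 10 mM DMSO stocks. Percent inhibition was taken against the uninhibited control.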

[6] = tested on: Escherichia coli; assay: Antibacterial activity against Escherichia coli MRC24 after overnight incubation; assay type: functional
Summary of the method: (§2)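 Multidrug-resistant E. coli isolates in Luria broth, test range 8 to 1024 µg/mL (ciprofloxacin 0.49 to 63.3 µg/mL). Inoculum 10 µL of a 1000-fold diluted 0.1 OD600 culture, incubated overnight at 37 °C. OD read at 600 nm. % inhibition = (a−b)/a×100, with media and compound-colour blanks subtracted.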

[7] = tested on: Enterococcus faecalis; assay: Antibacterial activity against Enterococcus faecalis MTCC 439 after 24 hrs by broth dilution assay; assay type: functional; details: MTCC 439, 24 h
Summary of the method: (§3)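 Broth dilution per NCCLS in nutrient broth, serial dilutions 1000 to 7.8 µg/mL, DMSO below 4% final. Inoculum approx. 2.5×10⁶ cells/mL, 37 °C with shaking at 150 rpm for 24 h. MIC taken as the lowest concentration with no visible growth. Ciprofloxacin served as positive control.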

[8] = tested on: Escherichia coli; assay: Antibacterial activity against Escherichia coli MRA11 after overnight incubation; assay type: functional; summary of the method: as §2
[9] = tested on: Escherichia coli; assay: Antibacterial activity against Escherichia coli MROB11 after overnight incubation; assay type: functional; summary of the method: as §2
[10] = tested on: Escherichia coli; assay: Antibacterial activity against Escherichia coli MRAE33 after overnight incubation; assay type: functional; summary of the method: as §2
[11] = tested on: Klebsiella pneumoniae; assay: Antibacterial activity against Klebsiella pneumoniae ATCC 700603 after 24 hrs by broth dilution assay; assay type: functional; details: Klebsiella pneumoniae, 700603, 24 h; summary of the method: as §3
[12] = tested on: Escherichia coli; assay: Antibacterial activity against Escherichia coli MRAE26 after overnight incubation; assay type: functional; summary of the method: as §2
[13] = tested on: Salmonella typhimurium; assay: Antibacterial activity against Salmonella typhimurium MTCC 3224 after 24 hrs by broth dilution assay; assay type: functional, Salmonella enterica subsp. enterica serovar Typhimurium; details: Salmonella enterica, MTCC 3224, 24 h; summary of the method: as §3
[14] = tested on: Escherichia coli; assay: Antibacterial activity against Escherichia coli MRAE44 after overnight incubation; assay type: functional; summary of the method: as §2
[15] = tested on: Escherichia coli; assay: Antibacterial activity against Escherichia coli MRAE32 after overnight incubation; assay type: functional; summary of the method: as §2
[16] = tested on: Streptococcus pneumoniae; assay: Antibacterial activity against Streptococcus pneumoniae MTCC 655 after 24 hrs by broth dilution assay; assay type: functional; details: MTCC 655, 24 h; summary of the method: as §3
[17] = tested on: Escherichia coli; assay: Antibacterial activity against Escherichia coli MRC17 after overnight incubation; assay type: functional; summary of the method: as §2
[18] = tested on: Escherichia coli; assay: Antibacterial activity against Escherichia coli ATCC 25922 after 24 hrs by broth dilution assay; assay type: functional; details: ATCC 25922, 24 h; summary of the method: as §3
[19] = Inhibition of Streptococcus pneumoniae methionine aminopeptidase 1A using Met-AMC as substrate by Dixon method; summary of the method: as §1
[20] = tested on: Pseudomonas aeruginosa; assay: Antibacterial activity against Pseudomonas aeruginosa MTCC 2453 after 24 hrs by broth dilution assay; assay type: functional; details: MTCC 2453, 24 h; summary of the method: as §3
[21] = Inhibition of human methionine aminopeptidase 1B using Met-AMC as substrate by Dixon method; summary of the method: as §1
[22] = Inhibition of Enterococcus faecalis methionine aminopeptidase 1A using Met-AMC as substrate by Dixon method; summary of the method: as §1

Row | SMILES | inhibition [1] [%] | inhibition [2] [%] | Ki [3] [µM] | inhibition [4] [%] | inhibition [5] [%] | MIC [7] [µg/mL] | MIC [11] [µg/mL] | MIC [13] [µg/mL] | MIC [16] [µg/mL] | MIC [18] [µg/mL] | Ki [19] [µM] | MIC [20] [µg/mL] | Ki [21] [µM] | other results
1 | COC(=O)[C@@H](C)NC(=O)c1cc(-c2ccc(Cl)cc2)no1 | 15.4 | 43.8 | 134 | 43.1 | 53.2 | – | – | – | – | – | – | – | – | –
2 | O=C(O)c1cn(C2CC2)c2cc(N3CCNCC3)c(F)cc2c1=O [CIPROFLOXACIN] | – | – | – | – | – | 0.0625 (≈ 0.189 µM) | 0.25 (≈ 0.754 µM) | 0.0156 (≈ 0.0471 µM) | 0.312 (≈ 0.942 µM) | – | – | – | – | ICmax [6]: 1.975 µg/mL; ICmax [8]: 63.3 µg/mL; MIC ([8]; Escherichia coli, MRA11): 128 µg/mL (≈ 386 µM); ICmax [9]: 1.975 µg/mL; ICmax [10]: 7.9 µg/mL; ICmax [12]: 1.975 µg/mL; ICmax [14]: 63.3 µg/mL; ICmax [15]: 63.3 µg/mL; ICmax [17]: 63.3 µg/mL; MIC ([17]; Escherichia coli, MRC17): 128 µg/mL (≈ 386 µM)
3 | COC(=O)[C@@H](C)NC(=O)c1cc(-c2oc3ccc(Br)cc3c2C)no1 | 18.8 | 36.5 | – | 45.1 | – | – | – | – | – | – | – | – | – | –
4 | CCOC(=O)/C(O)=C/C(=O)c1ccccc1C | 43.5 | 50.3 | 36.7 | 61.4 | 55.8 | 250 (≈ 1070 µM) | 1000 (≈ 4270 µM) | 1000 (≈ 4270 µM) | 250 (≈ 1070 µM) | 250 (≈ 1070 µM) | 98.5 | 1000 (≈ 4270 µM) | 74.3 | –
5 | Cc1ccccc1C(=O)/C=C(\O)C(=O)O | 54.7 | 62.8 | 37.5 | 52.3 | 65.7 | 500 (≈ 2420 µM) | 1000 (≈ 4850 µM) | 1000 (≈ 4850 µM) | 500 (≈ 2420 µM) | 250 (≈ 1210 µM) | 87.5 | 1000 (≈ 4850 µM) | 73.8 | Ki [22]: 62.6 µM
6 | CCOC(=O)c1cc(-c2ccc(Cl)cc2)no1 | 19.4 | 40.3 | 152 | 66.3 | 47.4 | 500 (≈ 1990 µM) | 1000 (≈ 3970 µM) | > 1000 | 1000 (≈ 3970 µM) | 500 (≈ 1990 µM) | – | 500 (≈ 1990 µM) | 160 | –
7 | CCOC(=O)/C(O)=C/C(=O)c1ccc(Cl)cc1 | 27.3 | 55.3 | 39.5 | 61 | 70.5 | 250 (≈ 982 µM) | > 1000 | 500 (≈ 1960 µM) | 500 (≈ 1960 µM) | 500 (≈ 1960 µM) | 62.6 | 500 (≈ 1960 µM) | 56.1 | –
8 | COC(=O)[C@@H](C)NC(=O)c1cc(-c2ccccc2C)no1 | 24.9 | 37 | – | 51.1 | 45.9 | – | – | – | – | – | – | – | 137 | –
9 | Cc1ccccc1-c1cc(C(=O)N[C@H](C)C(=O)O)on1 | 43.4 | 44.6 | – | 50.2 | 40.9 | – | – | – | – | – | – | – | 86.9 | –
10 | COC(=O)[C@@H](C)NC(=O)/C(O)=C/C(=O)c1ccccc1C | 59.6 | 57 | 32.6 | 51.9 | 67.1 | 500 (≈ 1720 µM) | 1000 (≈ 3430 µM) | 1000 (≈ 3430 µM) | 125 (≈ 429 µM) | 1000 (≈ 3430 µM) | 51.9 | 1000 (≈ 3430 µM) | 113 | Ki [22]: 60.4 µM
